Reference: ChEMBL document CHEMBL5550111, “Design, synthesis and biological evaluation of aryloxy thiophosphoramidate triesters of anticancer nucleoside analogues” (Bioorg Med Chem, 2024)

Key:
[1] = test system: OVCAR-3; test: Cytotoxicity against human OVCAR-3 cells assessed as inhibition of cell viability incubated for 72 hrs by MTS assay; format: functional, cell-based; conditions: OVCAR-3, 72 h
Outline: (§1)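 Cells seeded at 0.5 to 100 × 10^3 per well the day before treatment, then exposed for 72 h to 9 serial concentrations (3.16-fold dilutions, top 198 μM), in duplicate. MTS added for a final 4 h at 37 °C and absorbance read. IC50 is the concentration giving 50% loss of viability. MI% is the maximum inhibition over the tested range.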

[2] = test system: PC-3; test: Cytotoxicity against human PC-3 cells assessed as maximum inhibition of cell viability upto 198 uM incubated for 72 hrs by MTS assay relative to control; format: functional; conditions: up to 198 µM
Outline: (§2)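 Cells seeded at 0.5 to 100 × 10^3 per well the day before drug addition, then exposed to compound for 72 h. MTS added afterwards, with a further 4 h at 37 °C, and absorbance read. Tested in duplicate at 9 serial 3.16-fold dilutions, top concentration 198 μM. MI% is the maximum inhibition of viability across the tested range.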

[3] = test system: A2780; test: Cytotoxicity against human A2780 cells assessed as maximum inhibition of cell viability upto 198 uM incubated for 72 hrs by MTS assay relative to control; format: functional; conditions: up to 198 µM; outline: as §2
[4] = test system: COLO 205; test: Cytotoxicity against human COLO 205 cells assessed as inhibition of cell viability incubated for 72 hrs by MTS assay; format: functional, cell-based; conditions: COLO 205, 72 h; outline: as §1
[5] = test system: MIA PaCa-2; test: Cytotoxicity against human MIA PaCa-2 cells assessed as inhibition of cell viability incubated for 72 hrs by MTS assay; format: functional, cell-based; conditions: MIA PaCa-2, 72 h; outline: as §1
[6] = test system: BXPC-3; test: Cytotoxicity against human BXPC-3 cells assessed as maximum inhibition of cell viability upto 198 uM incubated for 72 hrs by MTS assay relative to control; format: functional; conditions: up to 198 µM; outline: as §2
[7] = test system: MIA PaCa-2; test: Cytotoxicity against human MIA PaCa-2 cells assessed as maximum inhibition of cell viability upto 198 uM incubated for 72 hrs by MTS assay relative to control; format: functional; conditions: up to 198 µM; outline: as §2
[8] = test system: SK-MES-1; test: Cytotoxicity against human SK-MES-1 cells assessed as inhibition of cell viability incubated for 72 hrs by MTS assay; format: functional, cell-based; conditions: SK-MES-1, 72 h; outline: as §1
[9] = test system: HepG2; test: Cytotoxicity against human HepG2 cells assessed as maximum inhibition of cell viability upto 198 uM incubated for 72 hrs by MTS assay relative to control; format: functional; conditions: up to 198 µM; outline: as §2
[10] = test system: RT112/84; test: Cytotoxicity against human RT112/84 cells assessed as inhibition of cell viability incubated for 72 hrs by MTS assay; format: functional, cell-based; conditions: RT112/84, 72 h; outline: as §1
[11] = test system: RT112/84; test: Cytotoxicity against human RT112/84 cells assessed as maximum inhibition of cell viability upto 198 uM incubated for 72 hrs by MTS assay relative to control; format: functional; conditions: up to 198 µM; outline: as §2
[12] = test system: PANC-1; test: Cytotoxicity against human PANC-1 cells assessed as inhibition of cell viability incubated for 72 hrs by MTS assay; format: functional, cell-based; conditions: PANC-1, 72 h; outline: as §1
[13] = test system: A2780; test: Cytotoxicity against human A2780 cells assessed as inhibition of cell viability incubated for 72 hrs by MTS assay; format: functional, cell-based; conditions: A2780, 72 h; outline: as §1
[14] = test system: BXPC-3; test: Cytotoxicity against human BXPC-3 cells assessed as inhibition of cell viability incubated for 72 hrs by MTS assay; format: functional, cell-based; conditions: BXPC-3, 72 h; outline: as §1
[15] = test system: HepG2; test: Cytotoxicity against human HepG2 cells assessed as inhibition of cell viability incubated for 72 hrs by MTS assay; format: functional, cell-based; conditions: HepG2, 72 h; outline: as §1
[16] = (§3) Prodrug activation assessed as carboxypeptidase Y (unknown origin) mediated intermediate (2S)-2-[[[(2R,3R,5R)-5-(4-amino-2-oxo-pyrimidin-1-yl)-4,4-difluoro-3-hydroxy-tetrahydrofuran-2-yl]methoxy-phenoxy-phosphinothioyl]amino]propanoic acid formation at 5 mg measured after 5 hrs by 31P-NMR assay; parameters: species or system Homo sapiens
Outline: (§4)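 Thiophosphoramidate (5 mg, about 0.008 mmol) dissolved in 150 µL acetone-d6, with 300 µL TRIZMA buffer pH 7.6 added. Enzymatic conversion followed by 31P-NMR.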

[17] = test system: SK-MES-1; test: Cytotoxicity against human SK-MES-1 cells assessed as maximum inhibition of cell viability upto 198 uM incubated for 72 hrs by MTS assay relative to control; format: functional; conditions: up to 198 µM; outline: as §2
[18] = test system: HT-29; test: Cytotoxicity against human HT-29 cells assessed as inhibition of cell viability incubated for 72 hrs by MTS assay; format: functional, cell-based; conditions: HT-29, 72 h; outline: as §1
[19] = test system: MDA-MB-231; test: Cytotoxicity against human MDA-MB-231 cells assessed as maximum inhibition of cell viability upto 198 uM incubated for 72 hrs by MTS assay relative to control; format: functional; conditions: up to 198 µM; outline: as §2
[20] = test system: OVCAR-3; test: Cytotoxicity against human OVCAR-3 cells assessed as maximum inhibition of cell viability upto 198 uM incubated for 72 hrs by MTS assay relative to control; format: functional; conditions: up to 198 µM; outline: as §2
[21] = test system: PANC-1; test: Cytotoxicity against human PANC-1 cells assessed as maximum inhibition of cell viability upto 198 uM incubated for 72 hrs by MTS assay relative to control; format: functional; conditions: up to 198 µM; outline: as §2
[22] = test system: PC-3; test: Cytotoxicity against human PC-3 cells assessed as inhibition of cell viability incubated for 72 hrs by MTS assay; format: functional, cell-based; conditions: PC-3, 72 h; outline: as §1
[23] = Cytotoxicity against human T24/83 cells assessed as inhibition of cell viability incubated for 72 hrs by MTS assay; format: functional, cell-based; conditions: T24/83, 72 h; outline: as §1
[24] = test system: COLO 205; test: Cytotoxicity against human COLO 205 cells assessed as maximum inhibition of cell viability upto 198 uM incubated for 72 hrs by MTS assay relative to control; format: functional; conditions: up to 198 µM; outline: as §2
[25] = test system: MDA-MB-231; test: Cytotoxicity against human MDA-MB-231 cells assessed as inhibition of cell viability incubated for 72 hrs by MTS assay; format: functional, cell-based; conditions: MDA-MB-231, 72 h; outline: as §1
[26] = as §3, with “mediated (2S)-2-[[[(2R,3R,5R)-5-(4-amino-2-oxo-pyrimidin-1-yl)-4,4-difluoro-3-hydroxy-tetrahydrofuran-2-yl]methoxy-hydroxy-phosphoryl]amino]propanoic acid formation from” for “mediated”, “acid” for “acid formation”, “for 48” for “after 5”; conditions: human, in vivo; outline: as §4
[27] = test system: HT-29; test: Cytotoxicity against human HT-29 cells assessed as maximum inhibition of cell viability upto 198 uM incubated for 72 hrs by MTS assay relative to control; format: functional; conditions: up to 198 µM; outline: as §2

Q: With `C[C@H](NP(=S)(OC[C@H]1O[C@@H](n2ccc(N)nc2=O)C(F)(F)[C@@H]1O)Oc1ccccc1)C(=O)OCc1ccccc1` (some centres not stated) as the molecule, how does the IC50 [1] read?
A: 97.4 µM

Q: What about the Imax [2] of the same molecule?
A: 96%

Q: And the Imax [3]?
A: 100%

Q: What about the IC50 [4] of the same molecule?
A: 22.3 µM

Q: What about the IC50 [5] of the same molecule?
A: 3.83 µM

Q: What about the Imax [6] of the same molecule?
A: 95%

Q: And the Imax [7]?
A: 99%

Q: And the IC50 [8]?
A: 0.92 µM

Q: What about the Imax [9] of the same molecule?
A: 98%

Q: And the IC50 [10]?
A: 0.92 µM

Q: And the Imax [11]?
A: 94%

Q: And the IC50 [12]?
A: 76.4 µM

Q: What about the IC50 [13] of the same molecule?
A: 3.58 µM

Q: And the IC50 [14]?
A: 8.16 µM

Q: And the IC50 [15]?
A: 27.1 µM

Q: And the Drug metabolism [16]?
A: Metabolite_Detected

Q: And the Imax [17]?
A: 94%

Q: And the IC50 [18]?
A: 11.5 µM

Q: And the Imax [19]?
A: 91%

Q: And the Imax [20]?
A: 46%

Q: And the Imax [21]?
A: 99%

Q: And the IC50 [22]?
A: 43.9 µM

Q: What about the IC50 [23] of the same molecule?
A: 0.32 µM

Q: And the Imax [24]?
A: 97%

Q: And the IC50 [25]?
A: 11.6 µM

Q: And the Drug metabolism [26]?
A: Metabolite_Detected

Q: What about the Imax [27] of the same molecule?
A: 99%
